Measurements: ChEMBL document CHEMBL1122610, “Dichloro[1,2-bis(4-hydroxyphenyl)ethylenediamine]platinum(II) complexes: an approach to develop compounds with a specific effect on the hormone-dependent mammary carcinoma” (J Med Chem, 1984)
“And” between values parts separate entries of the source, which are not always exact repeats. Equal entries are not always repeated.

Key:
ADJ/PC6 = assay: In vitro incorporation of the [3H]thymidine into the ADJ/PC6 Plasmacytoma cells; type: functional, cell-based; conditions: Mus musculus
Summary of the method: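 ADJ/PC6 tumor taken from passaged female Balb/C mice, minced and gently dispersed, then suspended in Eagle's MEM with 5% heat-inactivated horse serum, Hepes (5 mg/mL) and 0.1% Pluronic F 68, and filtered through gauze. Cells incubated 3 h at 37 °C with shaking, then pulsed with 1 μCi [methyl-3H]thymidine for 2 h. Ice-cold PBS stop, saline washes, sonication. Triplicates.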

MDA-MB-231 = assay: In vitro incorporation of [3H]thymidine into hormone-independent MDA-MB 231 breast cancer cells; type: functional, cell-based; conditions: Homo sapiens
Summary of the method: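 MDA-MB 231 cells grown in McCoy 5a with 10% newborn calf serum and gentamycin, switched to 5% serum 1 h before the experiment. Compounds added from fresh 1000-fold Me2SO concentrates (final solvent 0.1%). [3H]Thymidine incorporation into TCA-precipitable material measured. Mean of triplicates.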

Mus musculus [1] = assay: Animals without tumor after the test against the ADJ/PC6 Plasmacytoma cells of the BALB/C mouse at a dose of 8 mg/kg after 37 days was determined in vivo; type: functional, organism-based; set-up: dose 8 mg/kg
Mus musculus [2] = assay: Number of deaths against the ADJ/PC6 Plasmacytoma cells of the BALB/C mouse at a dose of 8 mg/kg after 37 days was determined in vivo; type: functional, organism-based; set-up: dose 8 mg/kg
Mus musculus [3] = assay: Antitumor activity against the ADJ/PC6 Plasmacytoma cells of the BALB/C mouse at a dose of 8 mg/kg after 37 days was determined in vivo; type: functional, organism-based; set-up: dose 8 mg/kg
Summary of the method: (§1)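 Female Balb/C mice, 14–18 g, inoculated subcutaneously with 5 × 10^6 ADJ/PC6 cells in 0.1 mL PBS (day 0). Compounds suspended in olive oil, given intraperitoneally as a single dose (day 1) or triple dose (days 1, 2, 3). Groups usually of 10 animals; cisplatin positive control. Test ran about 38 days; activity read as mean tumor volume as percent of untreated control (T/C, %).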

Rattus norvegicus [4] = assay: Compound was tested for the survival against L5222 Leukemia implanted rat at dose 3.5(10.5)mg/kg; type: functional, organism-based
Summary of the method: (§2)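 BD IX rats (3–6 months old, half female, half male), six per dose group, given 1 × 10^6 L 5222 cells in 1.0 mL physiological saline i.p. on day 0. The complex was in olive oil at a final 1 mg/mL and given i.p. as three injections, on days 1, 2, 3 or days 1, 5, 9. Read-out is median survival day and percent ILS.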

Rattus norvegicus [5] = assay: Compound was tested for the survival against L5222 Leukemia implanted rat at dose 3.5(10.5) mg/kg; type: functional, organism-based; summary of the method: as §2
[6] = biological target: Estrogen receptor (Bos taurus) (UniProt Q9XSB5+P49884); assay: In vitro inhibition of 1*10e-9 M [3H]estradiol binding to Estrogen receptor of calf uterine cytosol at 1*10e-5 M; type: protein assay
Summary of the method: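 Competition of [3H]estradiol binding in calf uterine cytosol (final protein 5 mg/mL); bound and free ligand separated by dextran-coated charcoal; percent inhibition of binding reported.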

Mus musculus [7] = assay: Animals without tumor after the test against the ADJ/PC6 Plasmacytoma cells of the BALB/C mouse at a dose of 15 mg/kg after 38 days was determined in vivo; type: functional, organism-based; set-up: dose 15 mg/kg
Mus musculus [8] = assay: Animals without tumor after the test against the ADJ/PC6 Plasmacytoma cells of the BALB/C mouse at a dose of 20 mg/kg after 37 days was determined in vivo; type: functional, organism-based; set-up: dose 20 mg/kg
Mus musculus [9] = assay: Animals without tumor after the test against the ADJ/PC6 Plasmacytoma cells of the BALB/C mouse at a dose of 20 mg/kg after 38 days was determined in vivo; type: functional, organism-based; set-up: dose 20 mg/kg
Mus musculus [10] = assay: Number of deaths against the ADJ/PC6 Plasmacytoma cells of the BALB/C mouse at a dose of 15 mg/kg after 38 days was determined in vivo; type: functional, organism-based; set-up: dose 15 mg/kg
Mus musculus [11] = assay: Number of deaths against the ADJ/PC6 Plasmacytoma cells of the BALB/C mouse at a dose of 20 mg/kg after 37 days was determined in vivo; Value denoted as dead/test = 2/10; type: functional, organism-based; set-up: dose 20 mg/kg
Mus musculus [12] = assay: Number of deaths against the ADJ/PC6 Plasmacytoma cells of the BALB/C mouse at a dose of 20 mg/kg after 38 days was determined in vivo; type: functional, organism-based; set-up: dose 20 mg/kg
Mus musculus [13] = assay: Antitumor activity against the ADJ/PC6 Plasmacytoma cells of the BALB/C mouse at a dose of 15 mg/kg after 38 days was determined in vivo; Value denoted as dead/test = 1/10; type: functional, organism-based; set-up: dose 15 mg/kg; summary of the method: as §1
Mus musculus [14] = assay: Antitumor activity against the ADJ/PC6 Plasmacytoma cells of the BALB/C mouse at a dose of 20 mg/kg after 37 days was determined in vivo; type: functional, organism-based; set-up: dose 20 mg/kg; summary of the method: as §1
Mus musculus [15] = assay: Antitumor activity against the ADJ/PC6 Plasmacytoma cells of the BALB/C mouse at a dose of 20 mg/kg after 38 days was determined in vivo; Value denoted as dead/test = 0/10; type: functional, organism-based; set-up: dose 20 mg/kg; summary of the method: as §1
Rattus norvegicus [16] = assay: Compound was tested for the increase in life span of L5222 Leukemia implanted rat at dose 20(60) mg/kg; type: functional, organism-based
Summary of the method: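 BD IX rats, 3–6 months old, half female and half male, six per dose group, given 1 × 10^6 L 5222 cells in 1.0 mL physiological saline intraperitoneally (day 0). Complex dissolved in olive oil at 1 mg/mL; three injections on days 1, 2, 3 or 1, 5, 9. Scored as percent increased life span (ILS).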

Rattus norvegicus [17] = assay: Compound was tested for the survival against L5222 Leukemia implanted rat at dose 20(60) mg/kg; type: functional, organism-based; summary of the method: as §2

Row | Substance | ID50 (ADJ/PC6) | ID50 (MDA-MB-231) | Activity (Mus musculus [1]) | Deaths (Mus musculus [2]) | T/C (Mus musculus [3]) | Median day of survival (Rattus norvegicus [4]) | Median day of survival (Rattus norvegicus [5]) | inhibition [6] | Activity (Mus musculus [7]) | Activity (Mus musculus [8]) | Activity (Mus musculus [9]) | Deaths (Mus musculus [10]) | Deaths (Mus musculus [11]) | Deaths (Mus musculus [12]) | T/C (Mus musculus [13]) | T/C (Mus musculus [14]) | T/C (Mus musculus [15]) | ILS (Rattus norvegicus [16]) | Median day of survival (Rattus norvegicus [17])
1 | CISPLATIN | 9.5 µM | 0.65 µM | 10 | 0 | 0% | 14.5 | 17.5 | – | – | – | – | – | – | – | – | – | – | – | –
2 | (+) R,R-dichloro-[1,2-bis(4-hydroxyphenyl)ethylenediamine]platinum (II) | – | – | – | – | – | – | – | 11% and 13.7% and 9.7% | 7 | 8 | 7 | 1 | 2 | 0 | 1% | 0% | 0% | 175% | 18
